Assay results pooled from the literature.
Compare with care: the assays were run in different laboratories.
Target: Leukocyte tyrosine kinase receptor (LTK, Homo sapiens, UniProt P29376)

Structure (SMILES)	observed	technique	tested at	remaining binding
CC(C)CC(=O)N1CCc2nc(-c3ccc(Br)cc3)nc(N(C)Cc3ccccc3)c2C1	cell-free assay	competition with immobilised ligand	0.1 µM	91%
O=C(NCCCN1CCOCC1)c1ccc(Nc2ncc(Cl)c(-c3ccc(Cl)s3)n2)cc1	binding	competition with immobilised ligand	1 µM	100%
CNC(=O)[C@@H]1CC[C@@H](n2c(-c3ccc4cnccc4c3)nc3ccc(C(=O)NCc4cccc(C(N)=O)c4)cc32)C1	binding	competition with immobilised ligand	1 µM	89%
CC(=O)C1=C(C)N(c2cccc(C(F)(F)F)c2)C(=O)N[C@@H]1c1ccc(C#N)nc1	cell-free assay	competition with immobilised ligand	1 µM	92.6%
c1cncc(-c2cccc(Nc3nccc(NC4CCCCC4)n3)c2)c1	binding	competition with immobilised ligand	10 µM	68%
O=C1CCc2cc(Nc3cc(OC4CCOCC4)c([N+](=O)[O-])cc3Cl)ccc2N1	cell-free assay	competition with immobilised ligand	1 µM	100%
CN(C)c1nccc(-c2cnn3ncccc23)n1	binding	–	1 µM	92%
O=C(NCCCN1CCOCC1)c1ccc(Nc2nccc(-c3cc4ccccc4s3)n2)cc1	binding	competition with immobilised ligand	1 µM	100%
Cc1cnn2ncc(-c3ccnc(N(C)C)n3)c2c1	binding	–	1 µM	98%
O=C(c1ccc(Nc2ncc(Cl)c(-c3ccc(Cl)s3)n2)cc1)N1CCC(N2CCCC2)CC1	binding	competition with immobilised ligand	1 µM	90%
C[C@H]1CCN(c2nccc(-c3cnn4ncccc34)n2)C1	binding	–	1 µM	91%
C=CC(=O)N1CCC(C(=O)NCC(=O)N2CCN(c3nc(-c4cnc(N)nc4C(F)F)nc(N4CCOCC4)n3)CC2)CC1	binding	competition with immobilised ligand	1 µM	100%
O=C(Nc1c[nH]nc1C(=O)NC1CCNCC1)c1cc(F)cc(F)c1	binding	competition with immobilised ligand	1 µM	74%
CCCOc1ccc([C@@H]2[C@@H](C(=O)O)[C@H](c3ccc4c(c3)OCO4)CN2CC(=O)Nc2c(CC)cccc2CC)cc1	cell-free assay	competition with immobilised ligand	1 µM	100%
CC1CCCN1c1nccc(-c2cnn3ncccc23)n1 (stereo not shown)	binding	–	1 µM	100%
FC(F)(F)Oc1cccc(-c2cnc3ccc(-c4ccncc4)nn23)c1	cell-free assay	competition with immobilised ligand	5 µM	100%
N[C@@H]1CCN(c2nccc(-c3cnn4ncccc34)n2)C1	binding	–	1 µM	100%
COc1ccc2cc(OCC3(C(=O)O)CN(C(=O)c4ccc(F)cc4)C3)ccc2c1	cell-free assay	competition with immobilised ligand	1 µM	100%
Cc1cc(-c2cc(C(F)(F)F)ccc2O[C@H]2C[C@@]2(CNS(=O)(=O)c2ccc([N+](=O)[O-])cc2)c2ccc(F)cc2F)[nH]n1	cell-free assay	competition with immobilised ligand	0.3 µM	6.9%
C[C@@H]1CN(c2cc(-c3n[nH]c4ccc(OC5(C)CC5)cc34)ncn2)C[C@H](C)O1	cell-free assay	competition with immobilised ligand	0.1 µM	84%
COc1cnc(Nc2cccc(S(N)(=O)=O)c2)nc1N1CCN(c2ccccc2)C(=O)C1	binding	competition with immobilised ligand	1 µM	91%
CN(CCCC(F)(F)F)c1nccc(-c2cnn3ncccc23)n1	binding	–	1 µM	96%
